Assay results of several laboratories.
Values after ≈ are worked out from the molar mass of the structure shown.

| SMILES | assay | system | conditions | quantity | result |
| --- | --- | --- | --- | --- | --- |
| CC(C)C[C@H](NC(=O)[C@@H]1COCCCCCC(=O)NCC(=O)N2CCC[C@H]2C(=O)N1)C(=O)[C@@]1(C)CO1 | – | Caco-2 | 10 µM, 2 h, pH 7.4 | Papp B→A | 7.25 ×10⁻⁶ cm/s |
| Cn1nc2c(=O)n(C3CC3)nc(C3CC3)c2c1Cc1ccc(C(F)(F)F)c(F)c1 | nephelometry | aqueous buffer | 30 min, pH 6.5 | kinetic solubility | 6.3 to 12.5 µM (≈ 2.56 to 5.08 µg/mL) |
| Cn1cncc1[C@@](N)(c1ccc(Cl)cc1)c1ccc2c(c1)c(-c1cccc(Cl)c1)cc(=O)n2C | – | FaSSIF | pH 6.5, 37 °C | solubility | 14.1 µg/mL (≈ 28.8 µM) |
| Cn1nc2c(=O)n(C3CC3)ncc2c1[C@](O)(c1ccc(C(F)(F)F)c(Cl)c1)C(F)(F)F | nephelometry | aqueous buffer | 30 min, pH 6.5 | kinetic solubility | 5 to 10 µM (≈ 2.33 to 4.67 µg/mL) |
| CO[C@]1(C(=O)N[C@@H](C)c2ccc(-n3cc(F)cn3)nc2)CC[C@H](c2nc(C)cc(Nc3cc(C)[nH]n3)n2)CC1 | – | – | – | pKa | 6.71 |
| CC[C@@](O)(c1ccc(C(F)(F)F)c(C#N)c1)c1c2ccn(C3CC3)c(=O)c2nn1C | nephelometry | aqueous buffer | 30 min, pH 6.5 | kinetic solubility | 20 to 40 µM (≈ 8.33 to 16.7 µg/mL) |
| CCCCC(CC)CNC(=N)NC(=N)NCCCCCCNC(=N)NC(=N)NCC(CC)CCCC (centres unmarked) | – | Caco-2 | 5 µM, 2 h | Papp A→B | < 0.07 ×10⁻⁶ cm/s |
| Cn1cncc1[C@@](N)(c1ccc(Cl)cc1)c1ccc2c(c1)c(-c1cccc(Cl)c1)cc(=O)n2C | – | beagle dog, plasma | oral, 10 mg/kg, single dose | bioavailability | 65% |
| CC1(F)CN(C(=O)Cn2c(=O)c(C(=O)NCc3ccc(Cl)cc3)cc3nc(N4CCNC4=O)cnc32)C1 | – | aqueous buffer | 24 h, pH 7.4, 37 °C | thermodynamic solubility | < 1.56 µM |
| CCn1cc(Cl)c2c(Cc3ccc(N4CCCCC4)nc3)n(C)nc2c1=O | nephelometry | aqueous buffer | 30 min, pH 6.5 | kinetic solubility | 40 to 80 µM (≈ 15.4 to 30.9 µg/mL) |
| CN1CCN(c2cnc3c(cc(C(=O)NCc4ccc(Cl)cc4)c(=O)n3CC(=O)N3CC(C)(F)C3)n2)C1=O | – | aqueous buffer | 24 h, pH 7.4, 37 °C | thermodynamic solubility | < 1.56 µM |
| Cc1c(C(=O)O)ccc2c3n(nc12)[C@@H]1[C@H](C3)N(CC2CC2)[C@@]2(C(=O)Nc3cc(Cl)ccc32)[C@H]1c1cccc(Cl)c1F | – | male dog, plasma | oral, 2 mg/kg | bioavailability | 109% |
| C[C@H]1COC2=C1C(=O)C(=O)c1c2ccc2c1CCCC2(C)C | – | PBS | 24 h, pH 4, 25 °C | thermodynamic solubility | 15.8 µg/mL |
| CC(C)NCC(O)COc1cccc2ccccc12 (centres unmarked) | – | Caco-2 | 5 µM, 2 h | Papp A→B | 18.4 ×10⁻⁶ cm/s |
